pIC50: −log10 of the molar value.
Legend:
Format in all cases: functional, organism-based
[1] = tested on: Human betaherpesvirus 5; assay: Antiviral activity against Human CMV T2311 in HFF cells by SEAP assay; settings: Human betaherpesvirus 5, T2311, HFF
In short: (§1)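 Cell-free stocks of AD169-derived recombinant viruses were inoculated at MOI 0.01 to 0.03 onto human foreskin fibroblasts. Cultures were grown without drug or with twofold increasing concentrations of GCV, FOS or CDV for 7 days. Supernatant SEAP activity was then measured. IC50 was derived by linear regression. Values are means and standard deviations of 7 to 23 replicate experiments.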

[2] = tested on: Human betaherpesvirus 5; assay: Antiviral activity against Human CMV T2311 in HFF cells by PRA; settings: Human betaherpesvirus 5, T2311, HFF
[3] = tested on: Human betaherpesvirus 5; assay: Antiviral activity against Human CMV T2291 in HFF cells by PRA; settings: Human betaherpesvirus 5, T2291, HFF
[4] = tested on: Human betaherpesvirus 5; assay: Antiviral activity against Human CMV T2287 in MRC5 cells by PRA; settings: Human betaherpesvirus 5, T2287, MRC5
In short: (§2)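 Plaque reduction in human lung MRC-5 fibroblasts, 80 to 100% confluent, infected with 50 PFU cell-free virus. Plates centrifuged 600 × g for 30 min, then 1 h at 37°C, 5% CO2. Inoculum removed; grown in duplicate with 0.625–160 μM GCV, 6.25–1,600 μM FOS or 0.0625–16 μM CDV in 0.8% carboxymethyl cellulose medium. Plaques counted at 7 days for IC50. Repeated 8–11 times; mean and SD.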

[5] = tested on: Human betaherpesvirus 5; assay: Antiviral activity against Human CMV T2293 in HFF cells by PRA; settings: Human betaherpesvirus 5, T2293, HFF
[6] = tested on: Human betaherpesvirus 5; assay: Antiviral activity against Human CMV Towne in MRC5 cells by PRA; settings: Human betaherpesvirus 5, Towne; in short: as §2
[7] = tested on: Human betaherpesvirus 5; assay: Antiviral activity against Human CMV T2296 in MRC5 cells by PRA; settings: Human betaherpesvirus 5, T2296, MRC5; in short: as §2
[8] = tested on: Human betaherpesvirus 5; assay: Antiviral activity against Human CMV T2211 in HFF cells by SEAP assay; settings: Human betaherpesvirus 5, T2211, HFF; in short: as §1
[9] = tested on: Human betaherpesvirus 5; assay: Antiviral activity against Human CMV AD169 in HFF cells by PRA; settings: Human betaherpesvirus 5, AD169, HFF
[10] = tested on: Human betaherpesvirus 5; assay: Antiviral activity against Human CMV T2233 in HFF cells by SEAP assay; settings: Human betaherpesvirus 5, T2233, HFF; in short: as §1
[11] = tested on: Human betaherpesvirus 5; assay: Antiviral activity against Human CMV T2291 in HFF cells by SEAP assay; settings: Human betaherpesvirus 5, T2291, HFF; in short: as §1
[12] = tested on: Human betaherpesvirus 5; assay: Antiviral activity against Human CMV T2293 in HFF cells by SEAP assay; settings: Human betaherpesvirus 5, T2293, HFF; in short: as §1
[13] = tested on: Human betaherpesvirus 5; assay: Antiviral activity against Human CMV T2241 in HFF cells by SEAP assay; settings: Human betaherpesvirus 5, T2241, HFF; in short: as §1

| Structure (SMILES) | pIC50 [1] | pIC50 [2] | pIC50 [3] | pIC50 [4] | pIC50 [5] | pIC50 [6] | pIC50 [7] | pIC50 [8] | pIC50 [9] | pIC50 [10] | pIC50 [11] | pIC50 [12] | pIC50 [13] |
| --- | --- | --- | --- | --- | --- | --- | --- | --- | --- | --- | --- | --- | --- |
| O=C(O)P(=O)(O)O [FOSCARNET] | 3.51 | 3.14 | 3.37 | 3.31 | 3.91 | 4.20 | 4.20 | 4.39 | 4.11 | 4.35 | 3.56 | 4.49 | 4.38 |
| Nc1nc2c(ncn2COC(CO)CO)c(=O)[nH]1 [GANCICLOVIR] | 4.52 | 4.91 | 5.39 | 4.52 | 5.00 | 5.31 | 5.27 | – | 5.72 | 5.85 | 5.15 | 5.25 | 5.85 |
| Nc1ccn(C[C@@H](CO)OCP(=O)(O)O)c(=O)n1 [CIDOFOVIR] | 5.33 | 5.05 | 5.48 | 5.74 | 5.31 | 6.52 | 6.22 | 6.70 | 6.05 | 6.52 | 6.15 | 5.28 | 6.52 |
